NR3A LBD binder – binders of NR3A ligand-binding domain, primary screen, biophysical, differential scanning fluorimetry, uHTS. hit rate 2.5% among 340,000. Glutamate receptor ionotropic, NMDA 3A (GRIN3A) ligand-binding domain. AID 1259313, 2017. Tm shift relative to glycine control, % at 25 µM. NR3A LBD differential scanning fluorimetry, Tm shift; 0% = protein alone, 100% = glycine-bound protein;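 active = melting temperature shift of at least 10% of the positive control shift, at one fixed dose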
ZTA DNA inh – counter-screen for EBNA-1 inhibitors: inhibitors of Epstein-Barr virus ZTA; ZTA-DNA binding, fluorescence polarization; inhibition, % at 11 µM; hit rate 0.15% among 320,000; AID 2234; in the data active = inhibition above about 33%
Target sequence (P03206 whole entry, looked up): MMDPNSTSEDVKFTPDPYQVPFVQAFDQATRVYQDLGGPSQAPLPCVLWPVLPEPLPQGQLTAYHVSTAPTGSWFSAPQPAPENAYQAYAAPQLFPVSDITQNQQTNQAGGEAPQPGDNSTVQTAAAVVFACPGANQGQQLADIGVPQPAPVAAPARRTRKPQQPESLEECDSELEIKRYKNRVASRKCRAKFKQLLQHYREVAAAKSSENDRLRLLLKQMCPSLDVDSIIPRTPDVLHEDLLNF
NS3 helicase inh – inhibitors of HCV NS3 helicase, primary screen, biochemical, Cy5 molecular beacon fluorescence; NS3 helicase DNA unwinding; inhibition, % at 10.9 µM; hit rate 0.56% among 290,000;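 active = inhibition above the mean of all tested compounds plus 3 SD, set per campaign, cut at about 35% in these data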;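 note: 0% = DMSO wells and 100% = thioflavine S control wells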
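Control set: DMSO versus 110 µM thioflavine S; Material: NS3 helicase fragment of HCV; Measured by: Cy5 fluorescence at 0 and 60 min, beacon hairpin quenching; Read-out basis: percent inhibition from t60/t0 fluorescence ratio; Times: reaction time 60 min, 25 °C; Repeats: single replicate; Compound dosing: single dose, 10.9 µM nominal final, DMSO 0.8% final.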
FGF22 binding – binders of human FGF22 protein, primary screen, FGF22 synaptogenesis inhibitor project, biophysical, thermal shift, single point. Fibroblast growth factor 22 (Homo sapiens), Q9HCT0. recombinant FGF22 thermal shift, SYPRO orange fluorescence; percent of sucrose octasulfate shift, DMSO zero. activity (Tm shift, normalised), % at 9.99 µM. hit rate 1.5% among 340,000;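 active = mean Tm shift, scaled 0 neutral to 100 positive control, at about 1.3% or above, every replicate too, limit read from the data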
Target sequence (Q9HCT0 whole entry, looked up): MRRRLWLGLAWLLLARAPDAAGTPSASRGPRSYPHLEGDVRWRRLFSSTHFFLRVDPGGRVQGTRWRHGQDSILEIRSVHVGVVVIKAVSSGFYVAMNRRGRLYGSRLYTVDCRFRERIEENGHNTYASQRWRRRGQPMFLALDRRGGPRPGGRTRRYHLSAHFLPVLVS
EBNA-1 inh – EBNA-1 DNA-binding inhibitors, primary screen, biochemical, fluorescence polarization | inhibition, % at 14.8 µM | hit rate 0.34% among 300,000; in the data active = inhibition above about 28%
FID counter – compounds displacing fluorescent DNA intercalator, primary screen, artefact control for HCV NS3 helicase inhibitor project, biochemical, FID fluorescence; DNA fluorescent intercalator displacement; inhibition, % at 7.9 µM; hit rate 0.17% among 290,000; in the data active = inhibition above about 37%;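 note: 0% = vehicle and 100% = reference compound; higher means more ethidium bromide displaced from hairpin DNA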
Numbers without * were called inactive. Sampled rows, rich in hits. Any-hit rate of the full collection: about 3.6%.

O=C(CCc1ccccc1)NC(NC(=S)Nc1cccc(Cl)c1)C(Cl)(Cl)Cl (stereo not given) was read as NR3A LBD binder 37.8*, ZTA DNA inh 10.6, NS3 helicase inh 11.3, FGF22 binding 0.0, EBNA-1 inh 8.5 and FID counter 1.3.
Screening Cc1noc(C)c1S(=O)(=O)Nc1ccc2c(c1)C(=O)N([C@H](C)CO)C[C@@H](C)[C@H](CN(C)Cc1ccccc1)O2 returned FGF22 binding -0.2.
For Cc1cccc(C(=O)Oc2ccc(/C=N/NC(=O)c3ccccc3O)cc2)c1 the results were NR3A LBD binder 19.4*, ZTA DNA inh 8.5, NS3 helicase inh 10.4, FGF22 binding 0.1, EBNA-1 inh 5.1 and FID counter -4.8.
`CCOC(=O)N1CCN(C(=O)CSc2nnc(-c3cc(OC)cc(OC)c3)o2)CC1` gave NR3A LBD binder 10.7*, ZTA DNA inh 2.0, NS3 helicase inh 0.7, EBNA-1 inh 0.1 and FID counter -1.8.
For COc1cccc(NC(=O)CN(C)C(=O)c2ccc(N3CCOCC3)c([N+](=O)[O-])c2)c1 the results were ZTA DNA inh -8.6, FGF22 binding -0.1 and EBNA-1 inh 0.3.
`Cc1cccc(NCC(=O)N/N=C\c2c[nH]c3ccccc23)c1` gave NR3A LBD binder 16.4*, ZTA DNA inh 8.3, NS3 helicase inh -30.3, FGF22 binding -0.2, EBNA-1 inh 1.1 and FID counter 3.7.
`COc1ccccc1CCC(=O)Nc1ccc(C)cc1Cl` gave NR3A LBD binder 1.9, ZTA DNA inh 8.3, NS3 helicase inh -8.8, FGF22 binding 43.3*, EBNA-1 inh -4.0 and FID counter -22.2.
Screening N/C(=N\OC(=O)c1cccc2ccccc12)c1ccncc1 returned NR3A LBD binder -0.1, ZTA DNA inh -10.6, NS3 helicase inh -6.0, FGF22 binding 0.0, EBNA-1 inh -3.9 and FID counter -7.9.
`Cn1c2ccccc2c2cc(/C=N/NC(=O)c3ccc(N)cc3)ccc21` gave NR3A LBD binder 16.8*, ZTA DNA inh -11.5, NS3 helicase inh 16.1, FGF22 binding 0.2, EBNA-1 inh -7.4 and FID counter -8.3.
`C=C(C)C1CC=C(C)C(=NNC(=O)c2ccncc2)C1` (stereo not given) gave NR3A LBD binder 11.2* and FGF22 binding 0.2.
C(=Cc1c[nH]c2ccccc12)c1ccc2ccccc2n1 was read as NR3A LBD binder 21.8* and FGF22 binding 0.1.
For O=C(C[C@@H]1C[C@@H]2c3cc(NC(=O)CC4CC4)ccc3O[C@@H]2[C@H](CO)O1)NCc1ccc(Cl)cc1 the results were FGF22 binding -0.1.
For CCOC(=O)N1CCN(C(=O)c2ccc(OCC)c(OCC)c2)CC1 the results were NR3A LBD binder 10.2*, ZTA DNA inh -13.5, NS3 helicase inh -2.1, EBNA-1 inh 8.7 and FID counter -11.3.
`C[C@@H]1CCCCO[C@H](CN(C)C)[C@@H](C)CN([C@H](C)CO)C(=O)c2cc(NC(=O)Nc3ccc4c(c3)OCO4)ccc2O1` gave FGF22 binding -0.1.
For C[C@@H]1CCCCO[C@@H](CN(C)C(=O)Nc2ccc(C(F)(F)F)cc2)[C@H](C)CN([C@@H](C)CO)C(=O)c2cc(NC(=O)NC3CCCCC3)ccc2O1 the results were FGF22 binding -1.5.
COc1ccccc1NC(=S)NCc1ccco1 was read as NR3A LBD binder -0.4, ZTA DNA inh -4.7, NS3 helicase inh 5.5, EBNA-1 inh 0.5 and FID counter -0.8.
COc1ccc(S(=O)(=O)N2CCCC2CNC(=O)C(=O)Nc2cccc(F)c2)cc1 (stereo not given) was read as NR3A LBD binder -3.4, ZTA DNA inh -4.1, FGF22 binding -0.2 and EBNA-1 inh 4.1.
For CCOc1ccccc1-c1cc(C(=O)N/N=C/c2cccnc2)c2ccccc2n1 the results were NR3A LBD binder -1.0, ZTA DNA inh -9.3, FGF22 binding 0.1 and EBNA-1 inh 7.8.
Cc1ccc(NC(=O)COC(=O)CCc2c[nH]c3ccccc23)cc1[N+](=O)[O-] was read as NR3A LBD binder -1.2, ZTA DNA inh -13.2, NS3 helicase inh 2.2, FGF22 binding 43.0*, EBNA-1 inh -4.4 and FID counter -1.4.
O=C(CSc1nc2ccc(Cl)cc2[nH]1)c1ccc2c(c1)OCO2 was read as NR3A LBD binder -16.5, ZTA DNA inh 4.4, NS3 helicase inh -8.4, EBNA-1 inh 6.5 and FID counter 7.0.
For O=C(c1cc(-c2ccccc2)nc2ccccc12)N1CCOCC1 the results were NR3A LBD binder -5.5, ZTA DNA inh -11.6, NS3 helicase inh -2.4, EBNA-1 inh -6.8 and FID counter -6.0.
`O=C(O)c1ccc(-c2nc(-c3ccccc3)c(-c3cccs3)[nH]2)cc1` gave NR3A LBD binder 0.7, ZTA DNA inh 6.4, NS3 helicase inh 21.1, FGF22 binding 0.2, EBNA-1 inh 9.3 and FID counter -11.2.
`CC(=O)c1ccc(N2CCN(C(=S)Nc3cccc(Cl)c3)CC2)cc1` gave NR3A LBD binder 0.2, ZTA DNA inh -2.3, NS3 helicase inh 12.7, EBNA-1 inh 55.9* and FID counter 1.6.
CO[C@H]1O[C@H](CO)[C@@H](OC(=O)Nc2ccccc2)[C@H](OC(=O)Nc2ccc3c(c2)OCO3)[C@@H]1OC(=O)Nc1ccc2c(c1)OCO2 was read as FGF22 binding -0.6.
For C1CCN(C2CCN(c3nc4nonc4nc3N3CCSCC3)CC2)C1 the results were NR3A LBD binder -4.0, ZTA DNA inh 8.0, NS3 helicase inh -7.0, FGF22 binding 43.2*, EBNA-1 inh 9.9 and FID counter -7.1.
Screening O=C1OCCN1C(=O)[C@H]1[C@H](c2ccc([N+](=O)[O-])cc2)C(c2cccc(Cl)c2)=NN1c1ccccc1 returned NR3A LBD binder 13.4*, ZTA DNA inh -7.2, NS3 helicase inh -7.0, FGF22 binding -0.1, EBNA-1 inh 0.4 and FID counter -6.3.
CCCc1cc(=O)[nH]c(Nc2ccc(Cl)cc2)n1 was read as NR3A LBD binder -1.0, ZTA DNA inh 4.9, NS3 helicase inh 16.2, FGF22 binding -0.1, EBNA-1 inh -2.9 and FID counter -11.2.
`COc1ccc(OC)c(N=c2ssnc2Cl)c1` gave NR3A LBD binder 9.3, ZTA DNA inh -1.4, NS3 helicase inh 7.0, EBNA-1 inh 2.9 and FID counter 11.7.
Screening COc1ccc(/C=C/C(=O)OCC(=O)Nc2cc3oc4ccccc4c3cc2OC)cc1 returned ZTA DNA inh -1.6, NS3 helicase inh 9.7, FGF22 binding 0.1, EBNA-1 inh -22.0 and FID counter -1.4.
Screening C[C@@H]1CCCCO[C@@H](CN(C)C(=O)C2CCCCC2)[C@H](C)CN([C@@H](C)CO)C(=O)c2cc(NC(=O)Cc3ccccc3)ccc2O1 returned FGF22 binding 1.0.

Compound activity deposited in PubChem BioAssay by several laboratories.
